Test results published in ChEMBL document CHEMBL4622976, “Development of pH/Glutathione-Responsive Theranostic Agents Activated by Glutathione S-Transferase π for Human Colon Cancer” (J Med Chem, 2020).

Key:
[1] = Drug metabolism assessed as GSTalpha (unknown origin) mediated 1-(3,4,5-trimethoxyphenyl)-9H-pyrido[3,4-b]indol-3-amine formation at 40 uM in presence of 0.8 mM GSH by HPLC analysis; assay type: ADME; conditions: human
Summary of the method: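 HPLC measurement of amine release after incubating compound (40 µM) with GSH (0.8 mM) and GSTπ or GSTα at 0.03 µg/ml.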

[2] = Drug metabolism assessed as GSTpi (unknown origin) mediated compound fluorescence activation at 1 uM in presence of 1 mM Ca2+ by HPLC analysis; assay type: ADME; conditions: human
Summary of the method: (§1)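 Selectivity test: compound (1 µM) with catalytic GSTπ and each analyte in water with 1% (v/v) DMSO at pH 4.0, 37 °C for 0.5 h. Analytes were cations at 1 mM; amino acids, vitamin C, Na2S and GSH at 100 µM. Readout was fluorescence emission spectra (excitation 440 nm, recorded 450–650 nm).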

[3] = Drug metabolism assessed as GSTpi (unknown origin) mediated compound fluorescence activation at 1 uM in presence of 100 uM glycine by HPLC analysis; assay type: ADME; conditions: human; summary of the method: as §1
[4] = Drug metabolism assessed as GSTpi (unknown origin) mediated compound fluorescence activation at 1 uM in presence of 50 uM […] by HPLC analysis; assay type: ADME; conditions: human
[5] = Drug uptake in lysosome of human CCD-841 cells at 1 uM incubated for 60 mins by Lyso-tracker based confocal fluorescence microscopy; assay type: ADME; conditions: 1 h
Summary of the method: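 HT29 and CCD841 cells were seeded at 2×10^5 in glass-bottom dishes. They were co-incubated in DMEM with compound (1 µM) and LysoTracker Red DND-99 (1 µM). Confocal imaging used a 40× water objective. Compound channel: 405 nm laser, 480–530 nm filter. LysoTracker channel: 561 nm laser, 580–630 nm filter.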

[6] = Drug localization in tumor of intra-operative mouse xenografted with human HT-29/Luc cells at 40 mg/kg, iv measured after 1 hrs post dose by fluorescence imaging assay; assay type: ADME, organism-based, Neoplasm; conditions: in vivo
Summary of the method: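 Mice carrying subcutaneous HT29 tumours (1×10^6 cells, grown 3–4 weeks) received 40 mg/kg iv. They were imaged under 1% pentobarbital at 0, 1, 2, 4, 8 and 24 h post-injection (465 nm excitation filter, GFP emission filter). Excised tumours and major organs were then imaged ex vivo.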

[7] = Toxicity in ICR mouse assessed as induction of abnormality in body weight level at 240 mg/kg, ip for 14 days; assay type: organism-based; conditions: in vivo, 336 h
Summary of the method: (§2)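 Female ICR mice (n = 10 per group) given a single intraperitoneal dose at 240.0, 300.0, 375.0, 468.8 or 585.9 mg/kg, or vehicle. Deaths recorded at 1 h, 4 h and daily through day 14. Body weight, drinking, eating and activity observed for abnormality; LD50 derived from mortality.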

[8] = Toxicity in ICR mouse assessed as induction of abnormality in general activity behavior at 240 mg/kg, ip for 14 days; assay type: organism-based; conditions: in vivo, 336 h; summary of the method: as §2
HT-29 [9] = assay: Induction of apoptosis in human HT-29 cells at 1 uM incubated for 72 hrs by FITC-AnnexinV/PI staining based flow cytometry relative to control; assay type: functional
Summary of the method: (§3)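 HT29 cells were cultured 12 h, then exposed to compound (0.4, 1.0, 2.5 µM) or vehicle for 72 h. Harvested cells were stained with Annexin V and PI, and apoptotic cell percentages measured by flow cytometry. Means ± SD come from three separate experiments.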

HT-29 [10] = assay: Induction of apoptosis in human HT-29 cells at 2.5 uM incubated for 72 hrs by FITC-AnnexinV/PI staining based flow cytometry relative to control; assay type: functional; summary of the method: as §3
HT-29 [11] = assay: Induction of apoptosis in human HT-29 cells assessed as increase in Bax protein level incubated for 72 hrs by Western blot analysis; assay type: functional, cell-based
Summary of the method: (§4)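 HT29 cells (1.5×10^5/mL) were treated for 72 h and lysed. Lysate (0.05 mg/lane) was run on 12% SDS-PAGE and transferred to nitrocellulose. After blocking in 5% non-fat milk, blots were probed for Bax, Bcl-2, cleaved caspase-3, cleaved PARP, LC3, p62 and beclin-1. Levels were normalised to β-actin, and means ± SD taken from three independent assays.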

HT-29 [12] = assay: Induction of apoptosis in human HT-29 cells assessed as increase in cleaved PARP protein level incubated for 72 hrs by Western blot analysis; assay type: functional, cell-based; summary of the method: as §4

With COc1cc(-c2nc(NC(=O)OCC3=CCCCC3=O)cc3c2[nH]c2ccccc23)cc(OC)c1OC the Drug metabolism [1] was “Metabolite_Notdetected”, the Drug metabolism [2] was “Metabolite_Notdetected” and the Drug metabolism [3] was “Metabolite_Notdetected”. The Drug metabolism [4] was “Metabolite_Notdetected”, the Drug uptake [5] was “Not Active” and the Drug uptake [6] was “Active”. For the same compound, the Activity [7] was “Non-Toxic”, the Activity [8] was “Non-Toxic” and the Activity (HT-29 [9]) was 36.8%. The Activity (HT-29 [10]) was 52.3%, the Activity (HT-29 [11]) was “Dose-dependent effect” and the Activity (HT-29 [12]) was “Dose-dependent effect”.
